Test results published in ChEMBL document CHEMBL4477258, “Ca-asp bound X-ray structure and inhibition of Bacillus anthracis dihydroorotase (DHOase)” (Bioorg Med Chem, 2016).
The source made the active and inactive calls. No cut-off for these calls is given here.

Legend:
[1] = molecular target: T1, Dihydroorotase (Bacillus anthracis) (UniProt Q81WF0); assay: Inhibition of Bacillus anthracis Sterne His-tagged DHOase expressed in Escherichia coli BL21(DE3) Gold cells using DHO as substrate assessed as enzyme activity at 25 or 400 uM preincubated for 10 mins followed by substrate addition measured after 30 mins by DAMO-TSC reagent based colorimetric assay relative to control; parameters: scale not given: the % may be the effect or the level left; conditions: Bacillus anthracis str. Sterne
T1 sequence (whole entry): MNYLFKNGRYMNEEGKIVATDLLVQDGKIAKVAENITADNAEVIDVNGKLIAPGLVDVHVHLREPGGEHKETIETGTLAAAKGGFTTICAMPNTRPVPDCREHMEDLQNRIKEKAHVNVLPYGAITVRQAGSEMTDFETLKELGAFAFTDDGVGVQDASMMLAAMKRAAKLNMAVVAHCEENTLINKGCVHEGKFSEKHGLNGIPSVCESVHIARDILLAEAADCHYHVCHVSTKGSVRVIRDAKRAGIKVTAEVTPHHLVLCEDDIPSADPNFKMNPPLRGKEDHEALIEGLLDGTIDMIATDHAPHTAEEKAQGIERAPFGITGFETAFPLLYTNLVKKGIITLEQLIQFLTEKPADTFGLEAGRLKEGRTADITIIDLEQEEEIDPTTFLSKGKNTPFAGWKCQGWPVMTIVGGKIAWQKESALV
Outline: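 Reverse reaction run in duplicate. Fragments at 400 μM or compounds at 25 μM final, 10 min at room temperature. 10 μL of 320 μM DHO added, 30 min reaction, quenched with acidic DAMO-TSC. Colour developed 16 h in the dark, A540 read.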

[2] = molecular target: T1, Dihydroorotase (Bacillus anthracis); assay: Binding affinity to Bacillus anthracis Sterne His-tagged DHOase expressed in Escherichia coli BL21(DE3) Gold cells assessed as change in melting temperature at 400 uM incubated for 10 mins by SYPRO orange dye based fluorescence thermal shift assay; conditions: Bacillus anthracis str. Sterne
Outline: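 Histidine-tagged DHOase at 5 μM final in 50 mM MES pH 6.5, 0.01% CHAPS, 150 mM NaCl, 2 mM TCEP. Fragment added at 400 μM final and incubated 10 min at room temperature, then SYPRO Orange at 10X diluted from 5000X stock. Heated 25 to 95 °C at […], fluorescence read at ex/em 470/623 nm. Tm shift >2 °C scored as a hit.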

[3] = molecular target: T2, Dihydroorotase (Bacillus anthracis, UniProt Q81WF0); assay: Binding affinity to Bacillus anthracis Sterne His-tagged DHOase expressed in Escherichia coli BL21(DE3) Gold cells by surface plasmon resonance analysis; parameters: species or system Bacillus anthracis str. Sterne
T2 sequence (Q81WF0 whole entry): T1 sequence (whole entry)
Outline: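 His-tag-cleaved DHOase amine-coupled to a CM5 chip at pH 4.5. Ethanolamine-blocked channel used as reference. Compounds run at 0–200 μM (2-fold dilutions) in PBS-P with 2% DMSO and 0.5 mM TCEP, at 10 μL/min and 25 °C. KD taken from steady-state affinity fit of equilibrium response. SD from three independent experiments.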

[4] = molecular target: T2, Dihydroorotase; assay: (§1) Binding affinity to Bacillus anthracis Sterne His-tagged DHOase expressed in Escherichia coli BL21(DE3) Gold cells in presence of N-carbamyl-L-aspartate by surface plasmon resonance analysis; parameters: species or system Bacillus anthracis str. Sterne
Outline: (§2)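 His-tag-cleaved DHOase immobilized on a CM5 chip, with a blank reference channel. Compounds run at 0–200 μM (2-fold dilutions) at 25 °C, 10 μL/min, in PBS-P with 2% DMSO, 0.5 mM TCEP and 1 mM Ca-asp. KD taken from steady-state affinity fit. SD from three independent experiments.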

[5] = molecular target: T1, Dihydroorotase (Bacillus anthracis); assay: as §1; conditions: Bacillus anthracis str. Sterne; outline: as §2

SMILES | Activity [1] [%] | ΔTm [2] [°C] | Kd ([3]; read-out: Kd) [µM] | Kd ([4]; read-out: Kd) [µM] | Kd [3] | Kd [4] | Activity [5]
COc1ccc2[nH]c3c(c2c1)CN(C(C)=O)CC3 | < 50 | > 2 | 205 | 215 |  |  | 
COc1ccc2[nH]c(CN)cc2c1 |  |  |  |  | Not Active |  | 
Cc1ccc2[nH]c3c(c2c1)CCNC3 |  |  |  |  | Not Active | Not Active | 
CCC(=O)Nc1cc(OC)cc(OC)c1 | < 50 | > 2 | 157 | 281 |  |  | 
COc1ccc2[nH]c3c(c2c1)CCNC31CCOCC1 | < 50 | > 2 | 380 | 314 |  |  | 
CSC1(NC#N)NCCc2c1[nH]c1ccc(F)cc21 (stereo not drawn) | < 50 | > 2 |  | > 1000 |  |  | 
CCC(=O)Nc1ccc(OC)cc1OC | < 50 | > 2 | 170 | 170 |  |  | 
CCC1NCCn2cccc21 (stereo not drawn) | < 50 | > 2 | 67 to 334 |  |  |  | Active
COc1ccc2[nH]c3c(c2c1)CCNC3(NC#N)SC (stereo not drawn) |  |  | 21 to 119 | 144 |  |  | 
COc1ccc2[nH]c3c(c2c1)CCNC3 |  |  | 588 | 675 |  |  | 
Cn1ccc2c(CO)cccc21 | < 50 | > 2 | 67 to 334 |  |  |  | Active
CCS(=O)(=O)N(C)c1ccc(C(=O)N2CCCC2)cc1 | < 50 | > 2 | 67 to 334 |  |  |  | Active
